Results published in PubChem BioAssay.
Active and inactive are the calls of the source.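 Rule for the calls, unless noted: active = viability at or below 30% in both replicate assays; inconclusive = viability at or below 30% in just one of the two assays; inactive = the rest.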

Columns and labels:
[1] = reducers of endogenous Her2 protein level, primary screen, SKBR3 breast tumor cells, AlphaScreen, ATP viability (AID 461;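 active = Her2 level under about 52% in both replicate screens, with viability over 70% of control, limit read from the data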;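 for Her2 level: lower value means less Her2 protein in the cells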;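 for viability: percent of carrier control wells set as 100% viability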); details: 18-24 h, measured here: SKBR3 viability, ATP luminescence, at 10 µM
[2] = target: Receptor tyrosine-protein kinase erbB-2 (Homo sapiens) (UniProt P04626); test: as above; details: 18-24 h, at 10 µM, stronger effect = lower value
[3] = SK-BR-3 cell growth inhibitors, pilot screen, 24 h, human (AID 572;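 active = viability at or below 10% of carrier control in both of two separate runs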;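 note: compound exposure lasted between 18 and 24 h rather than exactly 24 h; 100% = carrier-treated control wells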); details: SK-BR-3 viability, CellTiter-Glo luminescence, at 10 µM, stronger effect = lower value
[4] = HUVEC growth inhibition – cell-based, human, primary screen (AID 575); details: HUVEC proliferation, CellTiter-Glo luminescence, 72 h; at 10 µM; stronger effect = lower value;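 note: 100% = median of untreated cell wells with 0.1% DMSO on each plate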
Summary of the method: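 Timing: 72 h treatment at 37 °C; material: HUVEC primary cells; technique: CellTiter-Glo luminescence measuring cellular ATP; controls: vehicle and MePR control wells; measure: percent of median DMSO-control luminescence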

[5] = growth inhibitors of H69AR lung tumor, primary screen, human, duplicate replicates (AID 580;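 active = viability at or under a set limit in both replicates, limit being median viability minus 3 SD, cut at about 48% in these data, passing the limit was not always enough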;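 note: 100% = mean luminescence of untreated wells and 0% = no signal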); details: H69AR lung tumor cells viability, ATP luminescence, 72 h; at 10 µM; stronger effect = lower value
[6] = reversal of MRP1-mediated doxorubicin resistance, pilot screen, H69AR cells, doxorubicin co-treatment (AID 601;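 active = viability loss from added drug above about 55%, and viability with drug at most 40%, in both replicates, limit read from the data, passing the limit was not always enough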); details: CellTiter-Glo, 72 h, at 10 µM; for differential viability (reversal): stronger effect = higher value
[7] = 384-well plate pilot, post-Golgi transport modulator project, inhibition of yeast transport mutant growth (AID 636; in the data active = inhibition above about 31%); details: absorbance 615 nm, about 18 h, stronger effect = higher value
[8] = growth suppression of yeast trafficking mutant, preliminary HTS, modulators of trafficking downstream of Golgi apparatus project, 1536-format plate, OD 615 nm (AID 637; in the data active = inhibition above about 30%); details: yeast transport mutant growth, absorbance 615 nm, 18 h; stronger effect = higher value
[9] = H69AR cells + 2 uM doxorubicin, measured here: viability with 2 uM doxorubicin, stronger effect = lower value
[10] = H69AR cells, compound alone cytotoxicity

Sequence of Receptor tyrosine-protein kinase erbB-2 (Homo sapiens) (P04626 whole entry, looked up): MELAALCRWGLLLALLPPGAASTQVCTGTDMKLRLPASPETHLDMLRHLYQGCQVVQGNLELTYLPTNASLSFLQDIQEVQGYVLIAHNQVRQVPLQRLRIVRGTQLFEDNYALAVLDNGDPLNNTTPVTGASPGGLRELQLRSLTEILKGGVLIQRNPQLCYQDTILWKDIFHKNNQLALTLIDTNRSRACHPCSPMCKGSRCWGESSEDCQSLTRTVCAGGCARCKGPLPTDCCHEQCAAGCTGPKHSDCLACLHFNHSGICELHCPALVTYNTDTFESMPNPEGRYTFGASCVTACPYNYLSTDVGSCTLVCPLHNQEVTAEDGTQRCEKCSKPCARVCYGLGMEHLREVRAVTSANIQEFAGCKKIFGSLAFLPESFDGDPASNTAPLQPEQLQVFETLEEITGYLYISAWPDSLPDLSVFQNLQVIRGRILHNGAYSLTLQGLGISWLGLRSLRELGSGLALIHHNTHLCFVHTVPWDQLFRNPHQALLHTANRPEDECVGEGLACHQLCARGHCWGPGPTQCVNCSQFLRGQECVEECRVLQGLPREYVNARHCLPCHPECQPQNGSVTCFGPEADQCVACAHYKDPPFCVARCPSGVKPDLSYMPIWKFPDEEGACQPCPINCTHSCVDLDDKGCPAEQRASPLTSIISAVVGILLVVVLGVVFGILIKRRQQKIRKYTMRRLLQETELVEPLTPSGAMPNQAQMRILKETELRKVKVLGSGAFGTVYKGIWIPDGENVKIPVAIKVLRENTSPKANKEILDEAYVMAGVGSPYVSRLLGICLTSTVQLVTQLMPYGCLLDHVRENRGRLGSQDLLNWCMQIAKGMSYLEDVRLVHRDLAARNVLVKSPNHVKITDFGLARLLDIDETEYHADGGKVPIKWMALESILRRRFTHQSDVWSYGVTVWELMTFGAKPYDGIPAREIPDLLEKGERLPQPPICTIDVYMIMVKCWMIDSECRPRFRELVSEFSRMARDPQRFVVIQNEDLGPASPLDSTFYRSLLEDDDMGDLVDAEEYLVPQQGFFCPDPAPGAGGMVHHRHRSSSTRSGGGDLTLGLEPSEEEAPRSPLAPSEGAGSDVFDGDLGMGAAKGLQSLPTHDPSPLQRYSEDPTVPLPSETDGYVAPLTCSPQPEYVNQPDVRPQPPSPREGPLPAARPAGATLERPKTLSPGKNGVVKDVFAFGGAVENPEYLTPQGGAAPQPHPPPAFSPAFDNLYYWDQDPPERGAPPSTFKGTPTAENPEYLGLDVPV

SMILES | viability [1] [%] | Her2 level [2] | viability [3] | viability [4] | viability [5] | differential viability (reversal) ([6]; H69AR cells + 2 uM doxorubicin) | viability [6, 9] [%] | viability [6, 10] [%] | inhibition [7] | inhibition [8]
CCN(CC)CCOC(=O)c1cccc(OC)c1 | 115 | 105% (inactive) | 115% (inactive) | 96.9% (inactive) | 90.2% (inactive) | -4.21% (inactive) | 94.4 | 90.2 | -5.07% (inactive) | -2.79% (inactive)
Nc1nc(CSc2nc3ccccc3[nH]2)nc(N2CCOCC2)n1 | 96 | 100% (inactive) | 96% (inactive) | 109% (inactive) | 92.8% (inactive) | 0.96% (inactive) | 91.9 | 92.8 | -0.13% (inactive) | -3.83% (inactive)
Nc1nonc1-c1noc(-c2ccccc2Br)n1 | 112 | 76.5% (inactive) | 112% (inactive) | 54.7% (inactive) | 95.1% (inactive) | 3.17% (inactive) | 92 | 95.1 | -6.62% (inactive) | 5.67% (inactive)
O=C(CC(Cc1ccccc1)C(=O)O)NCCc1ccc2c(c1)OCO2 (stereo not given) | 90.5 | 122% (inactive) | 90.5% (inactive) | 92% (inactive) | 100% (inactive) | 19.3% (inactive) | 80.8 | 100 | -3.82% (inactive) | -7.17% (inactive)
c1cc2c(cc1C1=Nn3c(nnc3C3CCCCC3)SC1)OCO2 | 133 | 108% (inactive) | 133% (inactive) | 64.8% (inactive) | 9.93% (active) | -67.4% (inactive) | 77.3 | 9.93 | -1.84% (inactive) | 3.06% (inactive)
CC(=O)Nc1ccc(NC(=O)C(C)Oc2ccccc2F)cc1 (stereo not given) | 102 | 102% (inactive) | 102% (inactive) | 113% (inactive) | 103% (inactive) | 18.8% (inactive) | 84 | 103 | -5.97% (inactive) | -2.22% (inactive)
O=C(CN1C(=O)COCC1=O)N1CCOCC1 | 91 | 86.5% (inactive) | 91% (inactive) | 104% (inactive) | 96.9% (inactive) | -0.64% (inactive) | 97.5 | 96.9 | 0.26% (inactive) | 0% (inactive)
CCOC(=O)CNC(=O)Cn1cnc2c(nnn2-c2cccc(Cl)c2)c1=O | 82.5 | 109% (inactive) | 82.5% (inactive) | 105% (inactive) | 107% (inactive) | -1.7% (inactive) | 108 | 107 | -0.53% (inactive) | -6.83% (inactive)
Cc1ccc(-c2nnc(-c3ccc(Br)cc3)o2)o1 | 100 | 93.5% (inactive) | 100% (inactive) | 99.9% (inactive) | 86.1% (inactive) | 1.58% (inactive) | 84.5 | 86.1 | -5.87% (inactive) | -1.64% (inactive)
COC(=O)Cn1c(C)nc2c(sc3nc(C)cc(C)c32)c1=O | 110 | 113% (inactive) | 110% (inactive) | 105% (inactive) | 97.6% (inactive) | 7.48% (inactive) | 90.1 | 97.6 | -4.61% (inactive) | 2.79% (inactive)
Cn1c(=O)c(C(=S)NC(=O)C2CC2)c(N)n(Cc2ccccc2)c1=O | 70.5 | 74.5% (inactive) | 70.5% (inactive) | 59.9% (inactive) | 78.1% (inactive) | -6.6% (inactive) | 84.7 | 78.1 | -1.05% (inactive) | -3.65% (inactive)
CCC(C)(C(=O)NC1CCCC1)N(Cc1cccs1)C(=O)Cc1cccs1 (stereo not given) | 122 | 93% (inactive) | 122% (inactive) | 103% (inactive) | 96.8% (inactive) | 15.6% (inactive) | 81.3 | 96.8 | -7.53% (inactive) | -0.63% (inactive)
COc1ccc(-n2cnnc2SCCC#N)cc1 | 106 | 96.5% (inactive) | 106% (inactive) | 88.3% (inactive) | 106% (inactive) | 16.2% (inactive) | 89.5 | 106 | -3.33% (inactive) | 3.71% (inactive)
CCOC(=O)c1cc(-c2nnc(-c3ccc(Oc4ccccc4)cc3)o2)c(C)nc1C | 85 | 88% (inactive) | 85% (inactive) | 80.5% (inactive) | 102% (inactive) | 16.7% (inactive) | 85.7 | 102 | -1.6% (inactive) | -0.16% (inactive)
Cc1ccc(OCC(=O)N2CCN(C(=O)CCC3CCCC3)CC2)cc1 | 104 | 93.5% (inactive) | 104% (inactive) | 94.6% (inactive) | 86.6% (inactive) | -13.4% (inactive) | 100 | 86.6 | -6.89% (inactive) | -2.33% (inactive)
COc1ccc(S(=O)(=O)NCCOc2ccccc2)cc1OC | 94 | 90.5% (inactive) | 94% (inactive) | 97.7% (inactive) | 91.5% (inactive) | -2.55% (inactive) | 94.1 | 91.5 | 6.76% (inactive) | 2.3% (inactive)
O=c1c2ccccc2nc(SCc2cn3ccsc3n2)n1-c1ccc(F)cc1 | 73 | 102% (inactive) | 73% (inactive) | 64.6% (inactive) | 102% (inactive) | -13.3% (inactive) | 115 | 102 | -6.44% (inactive) | 1.43% (inactive)
O=C(c1ccco1)N1CCN(c2c(-c3ccccc3)c3cc(Cl)ccc3[nH]c2=O)CC1 | 94 | 61.5% (inactive) | 94% (inactive) | 52.4% (inactive) | 24.5% (active) | 17.6% (inactive) | 6.86 | 24.5 | -2.11% (inactive) | 7.42% (inactive)
Cn1c(=O)c2c(-c3ccncc3)c3c(nc2n(C)c1=O)-c1ccccc1C3=O | 94 | 104% (inactive) | 94% (inactive) | 98.4% (inactive) | 95% (inactive) | 2.95% (inactive) | 92 | 95 | -1.6% (inactive) | 9.37% (inactive)
CC(C)=CCC(C)(C)C1OCCN1C(=O)c1ccccc1 (stereo not given) | 84.5 | 99% (inactive) | 84.5% (inactive) | 82.4% (inactive) | 98% (inactive) | 8.65% (inactive) | 89.3 | 98 | -3.77% (inactive) | 2.3% (inactive)
Fc1cccc2sc(Nc3nnc(-c4ccco4)o3)nc12 | 109 | 37% (active) | 109% (inactive) | 57.3% (inactive) | 41.2% (active) | -21.4% (inactive) | 62.6 | 41.2 | -0.4% (inactive) | 0% (inactive)
CSc1ccccc1C(=O)NC1CC2CCC1C2 (stereo not given) | 102 | 89.5% (inactive) | 102% (inactive) | 92.9% (inactive) | 94.8% (inactive) | 7.59% (inactive) | 87.2 | 94.8 | -5.33% (inactive) | 5.65% (inactive)
O=C(CNS(=O)(=O)c1ccccc1)NCc1ccccn1 | 84 | 76.5% (inactive) | 84% (inactive) | 96.2% (inactive) | 102% (inactive) | 8.75% (inactive) | 93.2 | 102 | -2.27% (inactive) | 1.45% (inactive)
CC1CN(C2CCCCC2)c2nc3c(c(=O)[nH]c(=O)n3C)n2C1 (stereo not given) | 90.5 | 95% (inactive) | 90.5% (inactive) | 86.1% (inactive) | 82.2% (inactive) | -2.19% (inactive) | 84.4 | 82.2 | -1.95% (inactive) | 7.3% (inactive)
CCn1c(CSc2ncccn2)nnc1SCC(=O)N1c2ccccc2CC1C (stereo not given) | 96 | 87.5% (inactive) | 96% (inactive) | 87.5% (inactive) | 96.3% (inactive) | 11.9% (inactive) | 84.3 | 96.3 | -5.73% (inactive) | 5.41% (inactive)
Cc1c(NS(=O)(=O)c2ccc3c(c2)n(C)c(=O)n3C)c(=O)n(-c2ccccc2)n1C | 113 | 93% (inactive) | 113% (inactive) | 87.3% (inactive) | 94.2% (inactive) | 3.4% (inactive) | 90.8 | 94.2 | -4.67% (inactive) | -0.98% (inactive)
COc1ccc(CCN2C(=O)CCC2(C)C(=O)NCc2cccnc2)cc1OC (stereo not given) | 106 | 91% (inactive) | 106% (inactive) | 109% (inactive) | 89.2% (inactive) | 1.2% (inactive) | 88 | 89.2 | -2.86% (inactive) | -2.22% (inactive)
COc1ccc(C(=O)CSc2nc(C)cc(=O)[nH]2)cc1 | 99.5 | 87.5% (inactive) | 99.5% (inactive) | 99.7% (inactive) | 101% (inactive) | 10% (inactive) | 91.4 | 101 | -3.2% (inactive) | 2.1% (inactive)
O=C(Cn1ncc2c(=O)oc3ccccc3c21)Nc1nc2ccccc2s1 | 113 | 102% (inactive) | 113% (inactive) | 97.2% (inactive) | 102% (inactive) | 7.33% (inactive) | 94.9 | 102 | -8.08% (inactive) | -3.65% (inactive)
